Results from the RNAGym collection of RNA variant scans (doi:10.1126/science.aae0568).
This sample holds only a part of the variants without activity.

B1: tRNA (parent)
chain: GUUCCGUUGGCGUAAUGGUAACGCGUCUCCCUCCUAAGGAGAAGACUGCGGGUUCGAGUCCCGUACGGAACG

Variants of: B1
Assay: yeast fitness relative to wild type (ratio to wild type); higher = fitter; tRNA-Arg(CCU), competitive growth, 37 C, YPD
In short: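 Gene amplicons from the start population and from each of six end populations were read by 100-nucleotide paired-end sequencing. Those end populations came from pooled Saccharomyces cerevisiae strains carrying tRNA-Arg(CCU) gene variants at the native locus, competed in YPD at 37°C for 24 hours. Fitness relative to wild type was worked out from changes in genotype frequencies. Genotypes needed ≥ 100 starting reads, and estimates < 0.5 were set to 0.5.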

Variant	yeast fitness
GUUCCGUUGGCGUAAUGGUAACGCGUCUCCUUCGUAAGGAGAAGACUGUGGAUUCGAGUCCCGUACGGUACG	≤ 0.5
GUUCCGUUGGCGUAAUGGUAACGCGUCUCCUUCCUAAGGAGAAGACUGGGGGUUCGAGUCCCGUACGGAACG	0.914
GUUCCGUUGGCGUAAUGGUAACGCGUCUCCUUCCUAAGGAGAAGACUGAGGGUUCGAGUCCCGUACGGAACG	0.783
GUUCCGUUGGCGUAAUGGUAACGCGUCUCCGUCCCAAGGAGAAGACUGCGGGUUCGAGUCCCGUAUGGAACG	0.558
GUUCCGUUGGCGUAAUGGUAACGCGUCUCCGUCCUAAGGAGAAGACUGCGGGCGCGAGUCCCGUACGGAACG	≤ 0.5
GUUCCGUUGGCGUAAUGGUAACGCGUCUCCUUCCUAAGGAGUUGACUGCGGGUUCGAGUUCCGUACGGUACG	0.51
GUUCCGUUGGCGUAAUGGUAACGCGUCUCCUUCCUAAGGAGAAGACUGCGGGUUGGAGUCCCGUACGGACCG	0.535
GUUCCGUUGGCGUAAUGGUAACGCGUCUCCUUCCUAUGGAGAAGACUGCGGGUUCGAGUCCCGUACGGUACG	0.677
GUUCCGUUGGCGUAAUGGUAACGCGUCUCCUUACUAAGGAGAUGACUACGGGAUCGAGUCCCGUACGGAACG	≤ 0.5
GUUCCGUUGGCGUAAUGGUAACGCGUCUCCGUCCUAAGGAGAAGACUGCGGGUACGAGUCCCGUACGGAACG	0.655
GUUCCGUUGGCGUAAUGGUAACGCGUCUCCUUUCUAAGGAGCAGACUGCGGGUUCGAGUCCCGUACGGAACG	0.562
GUUCCGUUGGCGUAAUGGUAACGCGUCUCCGUCCUAAGGAGAAGACUGCGGGUCGGAGUCCCGCACGGAACG	≤ 0.5
GUUCCGUUGGCGUAAUGGUAACGCGUCUCCUUCCUAAGGAGAAGAGUGCGGGUUCGAGUCCCAUACGGAACG	0.606
GUUCCGUUGGCGUAAUGGUAACGCGUCUCCUUUCUAAGGUGAAGGCUGCGGGUUCGAGUCCCGUACGGAACG	0.575
GUUCCGUUGGCGUAAUGGUAACGCGUCUCCUUCGUAAGGAGAAGACUGCAGGUUCGAGUCCCGUACGGAACG	≤ 0.5
GUUCCGUUGGCGUAAUGGUAACGCGUCUCCUUCCUAAGGAGAAGAAUGCGGGUUCGAGUCCCGUUCGGUACG	0.58
GUUCCGUUGGCGUAAUGGUAACGCGUCUCCUUCCUCAGGAGAAGACUGCGGGUUCGAGUCCCGUACGGAACG	0.842
GUUCCGUUGGCGUAAUGGUAACGCGUCUCCUUCCUAGGGAGAAGACCGCGGGUUCGAGUCCCAUACGGAACG	≤ 0.5
GUUCCGUUGGCGUAAUGGUAACGCGUCUCCUUGCUAAGGAGAAGACUGCCGGUUCGAGUCCCGUACGGAACG	0.508
GUUCCGUUGGCGUAAUGGUAACGCGUCUCCGUCCUAAGGAGAAGACUGCGGGUUCGAGACCCGUUAGGAACG	≤ 0.5
GUUCCGUUGGCGUAAUGGUAACGCGUCUCCUUCCUAAGGAGCAGACUGCGGGUUCGAGUCCCGUACGGAACG	1.17
GUUCCGUUGGCGUAAUGGUAACGCGUCUCCUUCCUAAGGAGAAGACUGUGGGUUCGAGUCCCGAACGGAACG	0.685
GUUCCGUUGGCGUAAUGGUAACGCGUCUCCUUCCUAAGGAGAAGACUGCGGGUUCGAGUCCCGUACGGCACG	1.04
GUUCCGUUGGCGUAAUGGUAACGCGUCUCCUUCCUAAGGAGGAGACUGCGGGUUCGAAUCCCGUACGGAACG	0.716
GUUCCGUUGGCGUAAUGGUAACGCGUCUCCUUCCUAAGGCGAAGACUGUGGAUUCGAGUCCCGUACGGAACG	≤ 0.5

Variant	yeast fitness
GUUCCGUUGGCGUAAUGGUAACGCGUCUCCUUCCUAAGGAGAAGACUGCGGGUUCGCGUCCCGUACGGAACG	0.574
GUUCCGUUGGCGUAAUGGUAACGCGUCUCCUUCGUAAGGAGAAGACUGCGGGUUCGAGUCCCGUACAGAACG	0.539
GUUCCGUUGGCGUAAUGGUAACGCGUCUCCUUCCUAAGGAGAAGAGUGCGGGUUCGAGUCCCGUACGGAACG	0.972
GUUCCGUUGGCGUAAUGGUAACGCGUCUCCUUCCUAAGGAGAAGAAUGCGGGUUCGAGUCCCGUACGGAACG	1.01
GUUCCGUUGGCGUAAUGGUAACGCGUCUCCUUCCUAAGGAGAAGACUGUGGGUUCGAGUCCCGUACGGUACG	0.889
GUUCCGUUGGCGUAAUGGUAACGCGUCUCCUUCCUAAGGAGGAGACUGCGGGUUCGAGUCCCCUAUGGAACG	≤ 0.5
GUUCCGUUGGCGUAAUGGUAACGCGUCUCCUUCCUAAGGAGAAGACUGCGGGUUCGAGUUGCGUACGGAACG	≤ 0.5
GUUCCGUUGGCGUAAUGGUAACGCGUCUCCUUCCUCAGGAGAAGACUGCGGGCUCGAGUCCCGUACGGAACG	0.569
GUUCCGUUGGCGUAAUGGUAACGCGUCUCCUUCCUAAGGCGAAGACUGCGGGUUGGAGUCCCGUACGAUACG	0.581
GUUCCGUUGGCGUAAUGGUAACGCGUCUCCGUCCUAAGGAGAAGACGGCGGGGUCGAGUCUCGUACGAAACG	≤ 0.5
GUUCCGUUGGCGUAAUGGUAACGCGUCUCCUUCCUAAGGAGAAGAUUGUGGGUUCGAGUCCCGUACGGAACG	0.905
GUUCCGUUGGCGUAAUGGUAACGCGUCUCCUUCCUAAGGAGAAGACUGCGGGUUCGAGUUCCGCACGGAACG	0.695
GUUCCGUUGGCGUAAUGGUAACGCGUCUCCUUCCUAAGGAGUAGACUGCGGGUUCGAGUCCAGUACGGAACG	0.615
GUUCCGUUGGCGUAAUGGUAACGCGUCUCCUUCGUAAGGAGAAGACUGCGGGUUCGAGUCCUGUACGGAGCG	≤ 0.5
GUUCCGUUGGCGUAAUGGUAACGCGUCUCCGUCCUAAGGAGAAGACUGCGGGUUCGAGACCCGUACGGAACG	0.779
GUUCCGUUGGCGUAAUGGUAACGCGUCUCCUUCCUCAGGAAAAGACUGCGGGUUCGAGUCCCGUACGGAACG	≤ 0.5
GUUCCGUUGGCGUAAUGGUAACGCGUCUCCUUCGUAAGGAGAAGACUGUGGAUUCGAGUCCCGUACGGAACG	0.725
GUUCCGUUGGCGUAAUGGUAACGCGUCUCCUUCCUAAGGAGAAGACUGCGGGUUAGAGUCCCGUACGGAACG	0.749
GUUCCGUUGGCGUAAUGGUAACGCGUCUCCUUCCUAAGGAGAAGACUGCGGGUUCGAGUGCCGUACGGAGCG	0.675
GUUCCGUUGGCGUAAUGGUAACGCGUCUCCUUCCUAAGGAGGAGACUGCGGGUUCGAGUCCUGUACGGCACG	0.542
GUUCCGUUGGCGUAAUGGUAACGCGUCUCCUUGCUAAGGAGAAGACUGCGGGUUCGAGUCCCGUACGGAACG	0.785
GUUCCGUUGGCGUAAUGGUAACGCGUCUCCUUUCUAAGGAGAAGACUGCGGGUUCGAGUCCCGUACGGAACG	0.723
GUUCCGUUGGCGUAAUGGUAACGCGUCUCCUUCCUAAGGAGAAGACUGCGGGUUCGCGUCCCGUAUGGAACG	0.663
GUUCCGUUGGCGUAAUGGUAACGCGUCUCCUUCCUAGGGAGAAGACUGCGGGUUCGAGUCCCGUACGCAACG	≤ 0.5
GUUCCGUUGGCGUAAUGGUAACGCGUCUCCUUUCUACGGAGAAGACUGCGGGUUCGAGUCCCGUACGGAACG	≤ 0.5

Variant	yeast fitness
GUUCCGUUGGCGUAAUGGUAACGCGUCUCCUUACUAAGGAGAAGACUGCAGGUUCGAGUCCCGUACGUAACG	0.596
GUUCCGUUGGCGUAAUGGUAACGCGUCUCCUUCCUAAGGAGCAGACUGCGGGUACGAGUCCCGUACGGAACG	≤ 0.5
GUUCCGUUGGCGUAAUGGUAACGCGUCUCCUUCCUAUGGAGAAGACUGCGGGUUCGAGUCCCGUAUGGAACG	0.542
GUUCCGUUGGCGUAAUGGUAACGCGUCUCCUUCCUAAGGGGAAGACUCCGGGUUCGAGUCCCGUACGGAACG	0.559
GUUCCGUUGGCGUAAUGGUAACGCGUCUCCUUCCUAUGGAGAAGACUGCGGGUACGAGUCCCGUACGGAACG	0.514
GUUCCGUUGGCGUAAUGGUAACGCGUCUCCUUCCUAAGGAGAAGACUGCGGGUUUGAGUCACGUACAGAACG	≤ 0.5
GUUCCGUUGGCGUAAUGGUAACGCGUCUCCUUCUUAAAGAGAAGAUUGCGGGUUCGAGUCCCGUACGGAACG	0.524
GUUCCGUUGGCGUAAUGGUAACGCGUCUCCUUUCUAGGGAGAAGACUGCGGGUUCGCGUCCCGUACGGAACG	≤ 0.5
GUUCCGUUGGCGUAAUGGUAACGCGUCUCCUUCCUAAGGGGAAGACUACGGGUUCGAGUCCCGUACGGAUCG	0.533
GUUCCGUUGGCGUAAUGGUAACGCGUCUCCUUCCUAAGGAGAAGAAUGCGGGUUCGAGUCCCGUACGGACCG	0.771
GUUCCGUUGGCGUAAUGGUAACGCGUCUCCUUCCUAAGGUGAAGUCUGCGGGUUCGAGUCCCGUACGGAACG	0.618
GUUCCGUUGGCGUAAUGGUAACGCGUCUCCUUCCUAUGGAGAAGACUGCGGGUUCGAGUCCCGUACGGAUCG	0.558
GUUCCGUUGGCGUAAUGGUAACGCGUCUCCUUCCUAAGGAGAAGAAUGCGGGUUCGACUCCCGUACGGUACG	0.543
GUUCCGUUGGCGUAAUGGUAACGCGUCUCCUUCCUAAGGAGAAGACUGCGGGUUCGAGUCCCGUCCGGAACG	0.926
GUUCCGUUGGCGUAAUGGUAACGCGUCUCCGUCCUAAGGAGAAGACCGCGGGUUCGAGUCCCGUACGGAACG	0.952
GUUCCGUUGGCGUAAUGGUAACGCGUCUCCGUCCUAAGGAGAAGACGGCGGGUUCGAGUCCCGUACGGAACG	0.667
GUUCCGUUGGCGUAAUGGUAACGCGUCUCCUUCUUAAGGAGAAGACUGCAGAUUCGGGUCCCGUACCGAACG	≤ 0.5
GUUCCGUUGGCGUAAUGGUAACGCGUCUCCUUCCUAAGGAGAGGACUGCGGGUUCGAGUCCCGUACGGAACG	1.06
GUUCCGUUGGCGUAAUGGUAACGCGUCUCCUUUGUAAGGCGAAGACUGCGGGUUCGAGUCCCAUACGGAACG	≤ 0.5
GUUCCGUUGGCGUAAUGGUAACGCGUCUCCUUCCUAAGGAGAAGUCUGCGGGUUCGAGUCCCGUACGGAACG	1.12
GUUCCGUUGGCGUAAUGGUAACGCGUCUCCUUCCUAAGGAGAAGCCUGCGGGUUCGAGUCCCGUACGGAACG	1.25
GUUCCGUUGGCGUAAUGGUAACGCGUCUCCUUUGUAAGGCGAAGACUGCGGGUUCGAGUCCCGUACGGCACG	≤ 0.5
GUUCCGUUGGCGUAAUGGUAACGCGUCUCCUUCCUAAGGAGCAGACGGCGGCUUCGUGUCCCGUACGGAACG	≤ 0.5
GUUCCGUUGGCGUAAUGGUAACGCGUCUCCUUCCUAAGGAGAAGACUGCGGGUUCGAGUCCCGUACGGAUCG	1.04
GUUCCGUUGGCGUAAUGGUAACGCGUCUCCUUCCUAAGGAGAAGACUGCGGGUUCGAGUUCCGUACGGAACG	0.841
